Measured values reported in ChEMBL document CHEMBL4513216, “Probing the Open Global Health Chemical Diversity Library for Multistage-Active Starting Points for Next-Generation Antimalarials” (ACS Infect Dis, 2020).

experiment: Toxicity liver stage against HepG2, at 10uM; assay type: cell-based; parameters: test concentration 10 uM, cell line HepG2-A16-CD81EGFP; conditions: human, HepG2-A16-CD81EGFP cells; read-out: INHIBITION
In short: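 Uninfected HepG2-A16-CD81EGFP cells, 3 × 10^3 per well, 1536-well, plated on prespotted compound at 10 μM final, parasite-free screening media added to match infected plates; puromycin 10 μM positive, DMSO 0.5% negative; run in parallel with 48 h PbLuc assay at 37 °C, 5% CO2; viability by CellTiter-Glo luminescence, normalized to controls.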

SMILES	cytotoxicity at 10 µM [%]
COCC1CN(Cc2ccc(C)s2)Cc2nnn(C)c21 (stereo unspecified)	5.17
Cc1nc(C(=O)N2CCOC(Cc3ccccc3)C2)co1 (stereo unspecified)	-3.24
CC(C)Cc1cc(C(=O)NCC(c2ccc(F)cc2)N(C)C)n(C)n1 (stereo unspecified)	-3.97
CN(C)c1ccc2c(c1)CN(C(=O)c1c[nH]cn1)C2c1cnco1 (stereo unspecified)	-0.234
COc1ccc(Br)c(C(=O)NCC2CCN(C(=O)c3ccoc3)CC2)c1	-21.7
CN1CCc2c(C#N)c(NCC3CCCO3)n3cnnc3c2C1 (stereo unspecified)	4.48
Cc1cc(C2CCC2)nc(NCC(C)(C)CO)n1	-2.56
CCOCC1CN(c2ccc(C)nn2)Cc2cnn(CC)c21 (stereo unspecified)	9.41
CCOCC1CN(S(=O)(=O)c2cccc(C)c2)Cc2nccn2C1 (stereo unspecified)	-108
O=C(c1cn(Cc2ccc(Cl)cc2)nn1)N1CCCO1	-6.01
COc1cc(C)ccc1OCc1nc(C(=O)N2CCCO2)co1	-45.9
CCN(Cc1nc2c(cnn2C)c(=O)[nH]1)c1ccc(OC)c(OC)c1	2.31
COCCN1CCC(c2nc3ccc(N4CCCC4)cn3n2)CC1	11.8
CC(C)(C)n1ncc2c1NC(=O)CC2c1cccc(F)c1 (stereo unspecified)	-8.81
O=C(CCc1ccccn1)N1CCCN(C(=O)CC2CCCC2)CC1	-0.546
CCc1cnc(C)nc1NC1CC(=O)N(CC)C1 (stereo unspecified)	1.07
NC(=O)c1ccc(C(=O)N2CCCC(n3ccnc3)C2)s1 (stereo unspecified)	-20.5
O=C(CN1CCCC(Cn2cncn2)C1)NCCC1=CCCCC1 (stereo unspecified)	-3.33
CNC(=O)C1CCCCN1C(=O)c1n[nH]c(=O)c2ccccc12 (stereo unspecified)	0.0666
O=C(CS(=O)(=O)Cc1ccc(F)cc1)NCc1ccccc1F	5.96
Cc1cc(N)nc(C2(C)CCCN2C(=O)Cc2ccc(F)cc2)n1 (stereo unspecified)	-27.5
COc1ccc(OC)c(NC(=O)c2cc3c([nH]c2=O)CCCC3=O)c1	-0.607
CCCn1ncc2c(C(=O)Nc3cnn(CC)c3C)cc(C3CC3)nc21	-0.842

SMILES	cytotoxicity at 10 µM [%]
COC(=O)CNC(=O)Cn1ccc2cccc(OC)c21	-34.9
CC(=O)NCC1CCN(c2cc(C(C)C)nc3ccnn23)CC1	6.64
Cc1ccc(CC(=O)N2CCN(CC(C)O)CC2)cn1 (stereo unspecified)	-2.37
CCc1nc(CC)n(CC(=O)NCc2ccccc2C)n1	15.2
CN1CCCc2cc(NC(=O)N3CCOC(C(N)=O)C3)ccc21 (stereo unspecified)	0.602
COCCC1(CNC(=O)NCC2CCCS2)CCCC1 (stereo unspecified)	0.96
COCCN1CCCC(O)(CN2CCN(c3cc(C)ccn3)CC2)C1=O (stereo unspecified)	0.622
C[C@@H]1CN(C(=O)CCc2cnn(C)c2)CC[C@@]1(O)C1CCOCC1	-0.872
COCc1cnc2n1CCN(C(=O)c1cc3ccccc3o1)C2C (stereo unspecified)	-105
CC(C)c1noc(CCCC(=O)NC(C)c2nnc3n2CCC3)n1 (stereo unspecified)	9.96
COC(=O)c1ccc(CNC(C)c2ccc(S(C)(=O)=O)cc2)cc1 (stereo unspecified)	5.21
O=C1CO[C@H]2CCN(C(=O)c3ccc4c(c3)CCCC4)CC[C@@H]2N1	0.905
CN(C(=O)c1ccccn1)c1nnc(C2CCOC2)s1 (stereo unspecified)	0.07
O=S(=O)(c1ccc(F)cc1)N1CC[C@H]2[C@H]1CCN2c1ncccn1	-2.85
CCC=C(C)C(=O)NCc1ccnc(OC2CCOCC2)c1	5.48
Cc1cccc(CN2CCCC(O)(CNCCc3c[nH]cn3)C2=O)c1 (stereo unspecified)	1.31
O=C(c1cccnc1)N1CCN2C(=O)N(Cc3ccc(F)cc3)C[C@H]2C1	-0.756
CCc1nc2n(n1)CCCC2Nc1nc(C(C)C)ns1 (stereo unspecified)	3.88
CCn1ccnc1CN1CCCN(C(=O)Cc2ccc(C)s2)CC1	-19
CC(C)(C)N1CC(C(=O)NCc2nc(C3CCCCC3)no2)CC1=O (stereo unspecified)	1.08
Cc1ccc(C(=O)NS(=O)(=O)c2ccccc2Br)c(=O)[nH]1	-0.704
COc1ccc2nc(CNC(=O)C3CC4(CCNCC4)CN3C)[nH]c2c1 (stereo unspecified)	0.488
Cc1nc(NC(=O)C2CCCN(C(N)=O)C2)sc1-c1ccccc1 (stereo unspecified)	9.31

SMILES	cytotoxicity at 10 µM [%]
OC(CN1CCN(CCOCC(F)(F)F)CC1)c1ccccc1 (stereo unspecified)	-7.99
Cc1ncc2c(n1)CCN(Cc1nc(Cc3ccccc3)no1)C2	0.414
Cc1ccc(N(CCC#N)C(=O)CN2CCCC2c2ccsc2)cc1 (stereo unspecified)	-9.01
CCSc1nnc(N(CCC#N)CCC#N)s1	4.91
O=C1CC(NCc2ccc(Cl)s2)CN1Cc1cccc(F)c1 (stereo unspecified)	-0.73
Cc1cc(-c2nn(C)c(Cl)c2CN2CCOCC2CC(N)=O)no1 (stereo unspecified)	3.3
CCC(C(=O)N1CCS(=O)(=O)CC1)n1cccn1 (stereo unspecified)	1.28
C1CC(NCc2nc(C3CC3)no2)CN(Cc2noc(C3CC3)n2)C1 (stereo unspecified)	-8.65
Cc1cc(C(=O)OCC2CCCN2C(N)=O)c(C)o1 (stereo unspecified)	6.72
CC(C)c1nnc2n1CCN(Cc1ncc(-c3ccccc3)o1)C2	-12.8
CN(C)C(=O)N1CC2(CCNCC2)c2cc(Cl)ccc21	-69.8
CN(C)[C@H]1CCCCN(C(=O)COCc2nc3cc(F)ccc3[nH]2)C1	0.185
Cc1cc(CN2CCC(C3Nc4ccccc4S(=O)(=O)N3)CC2)oc1C (stereo unspecified)	4.22
CCN(C(=O)COC)C(c1cccnc1)c1ccc2c(c1)CCO2 (stereo unspecified)	-12.4
Cc1ccccc1C(=O)N1C[C@@H]2CCN(c3cccnc3)C[C@@H]2C1	-76.3
CC(C)(C)CN(CCC#N)C(=O)c1cccc(CC#N)c1	7.05
CCN(Cc1cccc(F)c1)Cn1nc(C)c2c(C)onc2c1=O	-3.54
Cn1cnnc1CN1CCC2(CCCN(C3CCCCC3)C2=O)C1 (stereo unspecified)	-117
CC(=O)c1cccc(NC(=O)Cn2nc(-c3cccs3)oc2=O)c1	4.78
Cc1ccccc1CSc1ncccc1C(=O)N(C)C	-7.24
CC(C)OC[C@H]1CCC[C@]12CN(S(=O)(=O)C1CC1)CCO2	-2.51
CCCN(CC(=O)N(C)C)C(=O)c1ccc(-c2nc(C)cs2)cc1	-15.7
N#Cc1ccc(NC(=O)N2CCCCC2CN2CCCC2=O)cc1 (stereo unspecified)	4.65

SMILES	cytotoxicity at 10 µM [%]
Cc1cc(Nc2cnccn2)nc(C2CCCN(CCO)C2)n1 (stereo unspecified)	-5.87
O=C1Nc2ccccc2CC12CCCN2Cc1ccc(F)cc1 (stereo unspecified)	10.5
COC(=O)c1cccc(S(=O)(=O)NC(=O)CC2CCCC2)c1	-9.68
CC1CN(C)CCN1C(=O)c1cccn1Cc1ccncc1 (stereo unspecified)	-5.53
CCC(=O)N1CCC(c2nc(N3CCCCC3)ncc2S(C)(=O)=O)CC1	4.03
COCCN1C(=O)C[C@H]2[C@H]1CCN2C(=O)c1ccc[nH]1	5.89
Cc1nc(C)n(CC2CCCN(CCCS(=O)(=O)N(C)C)C2)n1 (stereo unspecified)	-3.15
CN(C)CCN(C)C1CCCN(C(=O)c2ccc(Cn3ccnc3)o2)C1 (stereo unspecified)	6.69
CS(=O)(=O)CCNC(=O)C1(c2cccc(Cl)c2)CCCCC1	8.68
Cc1cc(NCc2csc(-c3ccco3)n2)ccc1C(N)=O	20.3
CCC(=O)N1CCCC(C(=O)c2cnn(-c3ccc(F)cc3)c2N)C1 (stereo unspecified)	4.57
O=C1CCC(=O)N1c1nn(Cc2ccc(F)cc2)cc1Cl	-13.2
CNC(=O)N(C)CC1(c2ccc(Br)cc2)CC1	-9.6
Cc1cnn(C2CN(CC(=O)NCC(C)C)C2)c1	-1.33
CCOC(=O)C1(O)CCN(C(=O)Nc2cccc(F)c2)CC1	-144
CC(C)S(=O)(=O)NCC1CCCN(C(=O)c2ccc(F)cc2)C1 (stereo unspecified)	4.68
CC(=O)N(CCC(=O)NC1(C#N)CCC1)Cc1ccccc1	12.6
Cc1csc(CNC(=O)Cc2ccc3c(c2)OCCO3)n1	-1.3
Cc1cc(C(=O)N2CC[C@@H](N(C)C)[C@@H]2Cc2ccccc2)no1	-0.567
O=C(CN1CC(c2nc(C3CC3)no2)C1)NCc1ccc(F)cc1	0.291
CCCc1c(C(=O)N2CCN(c3cnccn3)CC2)cnn1C	9.77
COc1ccc(OC)c(C2CCN(C3CCN(C(C)=O)CC3)C2)c1 (stereo unspecified)	-3.2
O=c1ccc(-n2ccnc2)nn1CCNS(=O)(=O)c1ccc(Br)cc1	-7.21

SMILES	cytotoxicity at 10 µM [%]
CC(C)CC(NC(=O)CN(C)c1cnccn1)c1cccs1 (stereo unspecified)	2.84
O=C(Cc1cccs1)N1C[C@H]2CC[C@@H](C1)N(Cc1ccccn1)C2=O	1.07
CN(C)[C@@H]1CCN(C(=O)NC2CCCC2)[C@H]1Cc1cnn(C)c1	-0.336
COCCN1C[C@@H]2[C@@H](OC)CCN(Cc3ccc(C)o3)[C@@H]2C1	-4.42
Cc1ncncc1C(=O)N1CCCN(Cc2ncc(Cl)n2C)CC1	6.45
Cn1ccc(C(=O)Nc2nc(-c3ccc(Cl)cc3)n[nH]2)cc1=O	-12.3
CCC1CCc2c(c3ccccc3[nH]c2=O)O1 (stereo unspecified)	-1.1
F[C@@H]1CN(C2CCC2)C[C@@H]1OCc1nc2ncccc2[nH]1	-6.66
CCCNS(=O)(=O)c1ccc2[nH]c(=O)cc(C)c2c1	-3.37
CCc1c(C)[nH]c(C2(N)CCCC2)nc1=O	-0.327
Cc1cc(C)c(CNC(=O)NC2COc3ccccc3C2)c(=O)[nH]1 (stereo unspecified)	-13.8
Cc1cc(NCCc2c[nH]cn2)nc(-c2cccnc2)n1	2.49
CCOc1ccccc1C(CC(=O)N(C)c1ccccc1)NC(C)=O (stereo unspecified)	-8.28
CC(Nc1ccc2c(c1)CCC2)c1nc(C2CC2)no1 (stereo unspecified)	7.92
CC(C)(C)C(=O)N1CCC(n2nc(-c3ccco3)ccc2=O)CC1	-15.4
Clc1snnc1CN1CCCCC1Cn1cccn1 (stereo unspecified)	-14.8
Cc1cccc2c1nc1n2[C@@H](CNC(=O)C2CCOCC2)COC1	-1.47
Cc1noc(C)c1CN1CC[C@H]2OCC[C@@]2(C(=O)N(C)C)C1	-76.5
CCc1ccsc1C(=O)NC(C#N)CC(C)C (stereo unspecified)	-15
